NR1D1 modulator = Rev-erb alpha (human) modulation; P20393; Rev-erbα–FITC-DNA binding, fluorescence polarization, 90 min; activity, % at 10 µM; 370,000 tested, 0.79% active; AID 1259318;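 active = activity above about 14%, limit read from the data; passing the limit was not always enough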;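 note: 0% = DMSO wells with 35 nM protein and 100% = DMSO wells with 750 nM protein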
rCAG RNA binder = r(CAG) repeat RNA binding | 370,000 tested, 1.3% active | TO-PRO-1 dye displacement fluorescence | AID 651821 | inhibition, % at 3 µM;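 active = inhibition above the plate cutoff, the mean of all test compounds on that plate plus 3 SD, cut at about 35% in these data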;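 note: 0% = DMSO alone and 100% = 100 µM mitoxantrone as full dye displacement; higher means more dye released from RNA so lower well fluorescence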
PG9 binder = small molecules binding HIV-1 gp120 antibody PG9. 360,000 tested, 0.43% active. TR-FRET gp120-PG9 antibody binding. inhibition, % at 6.7 µM; in the data active = inhibition above about 8.5%
NR2E3 ag-1 = NR2E3 (human) agonism; Q9Y5X4; GST-NR2E3/biotin-RetCOR TR-FRET, 1536-well; inhibition of corepressor binding, % at 4.78 µM; 320,000 tested, 0.12% active; AID 2300;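 active = percent inhibition above the cutoff of mean plus 3 SD of all tested compounds, set per screening campaign, cut at about 20% in these data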;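 note: 0% = DMSO wells and 100% = biotin wells as full block of FRET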
Target sequence (Q9Y5X4 whole entry, looked up): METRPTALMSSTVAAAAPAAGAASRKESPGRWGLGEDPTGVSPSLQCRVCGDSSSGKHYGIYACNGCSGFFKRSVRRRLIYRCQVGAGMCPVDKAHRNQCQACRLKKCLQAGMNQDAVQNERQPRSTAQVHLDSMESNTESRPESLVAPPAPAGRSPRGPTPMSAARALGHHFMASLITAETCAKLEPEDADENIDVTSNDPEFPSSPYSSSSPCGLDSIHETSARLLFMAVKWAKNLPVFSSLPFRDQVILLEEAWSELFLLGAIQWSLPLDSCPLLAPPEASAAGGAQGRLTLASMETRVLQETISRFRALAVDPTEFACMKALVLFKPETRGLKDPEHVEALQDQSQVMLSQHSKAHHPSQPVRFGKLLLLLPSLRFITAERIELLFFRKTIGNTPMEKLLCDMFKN
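System: GST-NR2E3 and biotin-RetCOR proteins; probe or stimulus: 7 nM biotin-RetCOR; doses: compound at 4.8 µM, single dose; schedule: Compound–protein incubation for 5 h at 4 °C; detection: time-resolved FRET; read-out: percent inhibition; controls: biotin wells as high control, 0.6% DMSO wells as low control; format: 1536-well plates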
NR2E3 ag-2 = activates human NR2E3 receptor. Q9Y5X4. CHO-S Gal4-NCOR/VP16-NR2E3 two-hybrid, luciferase. inhibition of corepressor binding, % at 3.98 µM. 360,000 tested, 0.35% active. AID 602229;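 active = inhibition above the mean of all tested compounds plus 3 SD, cut at about 70% in these data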;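 note: 0% = DMSO with NR2E3 transfected cells and 100% = cells lacking NR2E3 construct; higher means lower luciferase signal from less NR2E3 corepressor binding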
NR2E3 ag confirm = confirmation of human NR2E3 agonists; shares compounds with NR2E3 ag-2; CHO-S mammalian two-hybrid NR2E3-NCOR, luciferase luminescence; inhibition, % at 3.98 µM; 2,300 tested, 51% active; AID 624378;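 active = average inhibition above a cutoff equal to the mean inhibition of all tested compounds plus one SD, cut at about 70% in these data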;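 note: 0% = DMSO in NR2E3 cells and 100% = DMSO in cells lacking NR2E3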
VP16 counter = reduces GAL4-VP16 reporter signal in NR2E3 counterscreen; shares compounds with NR2E3 ag-2; CHO-S GAL4-VP16 luciferase reporter, luminescence; inhibition, % at 3.98 µM; 2,300 tested, 29% active; AID 624379;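 active = mean inhibition above a cutoff equal to the average over all tested compounds plus one standard deviation, cut at about 70% in these data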;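 note: luciferase from a UAS reporter driven by GAL4-VP16 transactivation; 0% = DMSO with VP16-transfected cells and 100% = DMSO with cells lacking VP16; higher means less reporter light so more repression of VP16 activity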
The depositor's hits bear a star; · = no result given. In the library only some 2.6% were active in any assay of this set; here they are far more common.

SMILES	NR1D1 modulator	rCAG RNA binder	PG9 binder	NR2E3 ag-1	NR2E3 ag-2	NR2E3 ag confirm	VP16 counter
CC(C)C(NC(=O)Cc1ccccc1)C(=O)N1CCN(c2cccc(Cl)c2)CC1 (stereo not given)	-2	-9	1	0	63	65	42
O=C(Nc1nc2c(F)cccc2s1)C1CC1	0	1	0	1	-57	·	·
O=c1cc(CN2CCN(S(=O)(=O)c3cccc(Cl)c3)CC2)c2ccc(O)cc2o1	-6	24	1	·	5	·	·
CCOC(=O)N/N=C/c1c(C)nn(-c2ccccc2Cl)c1Cl	-3	-7	1	2	-68	·	·
COc1ccc(Nc2cc(C)nc(NCc3ccccc3)n2)cc1	3	7	-3	3	68	86*	66
COc1ccc(CCN2CC(C(=O)NCc3cn(C)nc3C)CCC2=O)cc1 (stereo not given)	-1	0	3	·	6	·	·
COC(=O)c1c(-c2ccc(Br)cc2)csc1NC(=O)Cc1ccc(OC)c(OC)c1	-1	7	0	-2	8	·	·
COc1ccc(S(=O)(=O)Nc2ccc(O)c(Sc3ncn[nH]3)c2)cc1	2	1	-1	0	11	·	·
Cc1cc(NNC(=O)c2cccc(C(F)(F)F)c2)nc2c1c(C)nn2C	-5	-1	-1	4	53	87*	68
Cc1cccc(C)c1OCc1cc(C(=O)NCC2CCCCC2)no1	1	0	0	-1	-25	·	·
CCc1ccc(C(CC(=O)c2ccc(Cl)cc2)C(=O)O)cc1 (stereo not given)	-4	22	0	1	-6	·	·
CC(Oc1ccc(Br)cc1)C(=O)Nc1nc(-c2ccccn2)cs1 (stereo not given)	-3	0	-1	-3	76*	19	13
O=C(COc1ccccc1/C=C1/NC(=O)NC1=O)Nc1ccccc1	2	1	-3	4	23	·	·
Cc1cccc(C)c1OCc1cc(C(=O)N(Cc2c(C)nn(C)c2C)C2CC2)no1	1	-9	1	-3	62	61	58
Cc1ccc(S(=O)(=O)/N=C2/C=C(C3C(=O)CC(C)(C)CC3=O)C(=O)c3ccccc32)cc1	4	17	-5	2	-152	·	·
COc1ccc(OC)c(NC(=O)c2nnn(Cc3ccccc3C)c2N)c1	7	3	0	1	69	80*	23
Cn1c(=O)c(=O)n(C)c2cc(S(=O)(=O)N3CCN(Cc4ccc5c(c4)OCO5)CC3)ccc21	-6	9	·	·	·	·	·
O=S1(=O)c2cc(Cl)ccc2N2CCC[C@@H]2CN1Cc1ccc(Cl)c(Cl)c1	1	8	2	·	·	·	·
OCCCCCNc1ncnc2ccccc12	-1	-3	-1	1	79*	68	62
Clc1ccc(SCc2cc(N3CCOCC3)nc(-c3ccccn3)n2)cc1	2	-10	-1	0	95*	58	43
Cc1c(CN2CCN(c3ncc(Cc4ccccc4)cn3)CC2)c(=O)n(-c2ccccc2)n1C	-6	-1	0	·	·	·	·
Cc1c(C(=O)N2CCCCC2)oc2ccc(S(=O)(=O)N3CC(C)CC(C)C3)cc12 (stereo not given)	·	·	·	-6	77*	73*	63
COc1ccccc1N(CC(=O)Nc1cccc(C(F)(F)F)c1)S(C)(=O)=O	3	-4	-2	1	-10	·	·
COc1ccc(NS(=O)(=O)c2ccc3c(c2)NC(=O)CCS3)cc1Cl	-5	7	1	-3	60	34	34
CCc1ccc(/C=C/C(=O)c2c(C)cc(C)[nH]c2=O)cc1	-5	9	2	0	33	·	·
CCN(CC)S(=O)(=O)c1cccc(NC(=O)CNc2cccc(S(=O)(=O)N3CCCC3)c2)c1	3	10	0	0	85*	80*	61
COCCNC(=S)N(C)[C@H]1C[C@H]2c3[nH]c4c(-c5ccc6c(c5)OCO6)cccc4c3CCN2C(=O)[C@H]1[C@H](C)O	1	10	-2	·	·	·	·

Screens deposited in PubChem BioAssay by several laboratories.
